Fewer inactive variants are shown than the library holds.
B1: tRNA (parent)
chain: GUUCCGUUGGCGUAAUGGUAACGCGUCUCCCUCCUAAGGAGAAGACUGCGGGUUCGAGUCCCGUACGGAACG

Variants of: B1
Test: yeast fitness relative to wild type (ratio to wild type); higher = fitter; tRNA-Arg(CCU), competitive growth, 37 C, YPD
Outline: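 A pool of Saccharomyces cerevisiae strains, each with a tRNA-Arg(CCU) gene variant at the native genomic locus, was competed in YPD at 37°C for 24 hours across six parallel replicates. The variants had been chemically synthesised at a 3% per-site mutation rate over 69 sites, and gene amplicons before and after competition were read by 100-nucleotide paired-end sequencing. Darwinian fitness relative to wild type rested on changes in genotype frequencies. Genotypes required ≥ 100 starting reads, and estimates < 0.5 were set to 0.5.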

| Variant | yeast fitness |
| --- | --- |
| C29U U32C | 0.981 |
| A15C U16C A37C C60A | ≤ 0.5 |
| C5A C27G | 0.709 |
| A14G U32G | 0.597 |
| G12C C27A A37G C49U | ≤ 0.5 |
| G12A C49A G68A | ≤ 0.5 |
| C34G A45U U53G A57G | 0.569 |
| C5A G51A C61A | ≤ 0.5 |
| C11A C60G A65U | ≤ 0.5 |
| G10C A57C U64A | ≤ 0.5 |
| A45U C62U G63C | ≤ 0.5 |
| C11U C24G C27G G52A | 0.551 |
| C34G A40U U47A G67C | ≤ 0.5 |
| G10A C33U A65C | ≤ 0.5 |
| C4U U7A A36U | 0.567 |
| U2G A42C U47A A65U | ≤ 0.5 |
| U2C G6A G23A C27U A45C C60A | 0.605 |
| G6A G44A C46A G52A A65U | ≤ 0.5 |
| G9C C29A C34U | ≤ 0.5 |
| U8C G12A G18A A45C | ≤ 0.5 |
| C5A C22A G50C | 0.738 |
| A15C U19C A37C G51A G67C | ≤ 0.5 |
| U2G U13A C22U | 0.579 |
| U32C A42U G51C | 0.533 |

| Variant | yeast fitness |
| --- | --- |
| C55U U59C | 0.683 |
| C5U C24U A40C A45U | ≤ 0.5 |
| G10A C60G G67A | ≤ 0.5 |
| A20G G67A | 0.95 |
| U13A C24U U59C G67A | ≤ 0.5 |
| C22A A70G | 0.948 |
| C11U A15U C22U | 0.507 |
| C27U C33G C34G G44A G50A G52A A65U | ≤ 0.5 |
| C11G C29U C34U C62A U64C C66U | ≤ 0.5 |
| A37U G68C | 0.837 |
| C11G A36C A57C C66G | ≤ 0.5 |
| G10A C30U C46A | 0.695 |
| U32G C62U | 0.625 |
| C46G U59G C61G | ≤ 0.5 |
| U13A C22A A42U | 0.582 |
| G44C G50C U54G C61G | 0.568 |
| U3A A65C A70C | 0.679 |
| G18A G68C A69U | ≤ 0.5 |
| C4A G39A C55U U59G G68C | ≤ 0.5 |
| C22A C29G G44A U64G | ≤ 0.5 |
| C4U C24U C27G | ≤ 0.5 |
| C30U U32G A37G G63A | ≤ 0.5 |
| A45U C62G | 0.837 |
| C11U U26A A36U | ≤ 0.5 |

| Variant | yeast fitness |
| --- | --- |
| A21G C22A A40U | ≤ 0.5 |
| C24G C31A C66U | ≤ 0.5 |
| C4U C11U U13C C33G A40C | ≤ 0.5 |
| U19C C49A C55U | ≤ 0.5 |
| U28C C46A | 0.992 |
| C5A C22G C29A A43U G68A | ≤ 0.5 |
| A14U A20C U59C | ≤ 0.5 |
| C4G G6C G39C | 0.578 |
| G6A A14U A57G U59C | ≤ 0.5 |
| U16G A45G | 1 |
| U13G A42G | 0.733 |
| A42U C49U G50A | 0.651 |
| C11G C31A C55U | ≤ 0.5 |
| U7C C31U A36U A43C C55G | 0.539 |
| C31U G58C C61A A69U | 0.505 |
| C11G A21G C34G A40C | ≤ 0.5 |
| C11G A14G | 0.529 |
| C11U G48U | 0.853 |
| G23A A36G C61U A65U | ≤ 0.5 |
| C5A C34G C46U A70U | ≤ 0.5 |
| C24A A36G A43G | ≤ 0.5 |
| G9C C66G | 0.547 |
| U13G A40G U47C A69U | 0.653 |
| G6A C24U U32G A40U | ≤ 0.5 |

| Variant | yeast fitness |
| --- | --- |
| C4G G39C | 0.747 |
| U28G C46G C61U | ≤ 0.5 |
| C11G C27G G67A | ≤ 0.5 |
| G12A C29A A45U | 0.531 |
| U3A G12A U19A C60A A70C | 0.569 |
| U3A U7C C11U U13C C31A | ≤ 0.5 |
| A15G A21C U54G A65U | ≤ 0.5 |
| U28A A42G C55A C66A | ≤ 0.5 |
| A15U G38C G39A A43C C60G A65C | 0.559 |
| U13C G23C C62A | ≤ 0.5 |
| C22U G25C C31U | 0.625 |
| C33U A42C G68U | 0.538 |
| U2A C46U A65G | 0.592 |
| G25C G41C C46U C66U | ≤ 0.5 |
| G10C A69G | 0.51 |
| G17A A20G G25C C34U C46G G63A A65C | 0.561 |
| G23C G50C G52A | 0.698 |
| G9A C22U C30G C61U A70U | ≤ 0.5 |
| U8C A15U U16A U26A G58A | ≤ 0.5 |
| G12C A14C C60G | 0.618 |
| C5U U8C C30G C31G A65C | ≤ 0.5 |
| U2G C5A | 0.725 |
| A20G G23A | 0.89 |
| C29A A37G C49A U64C G68A | ≤ 0.5 |

| Variant | yeast fitness |
| --- | --- |
| U35A U59C C62U C66U | 0.645 |
| C11G C34G A36G G48C | ≤ 0.5 |
| C62U G63C | 0.752 |
| G6C C11A U32A A42G C55U C61U | ≤ 0.5 |
| U2C G10A G12A G18C C33U A69C | ≤ 0.5 |
| G12C C34A G58C A65C A69C | ≤ 0.5 |
| U32C C46G G52C G68C | ≤ 0.5 |
| A57G U59A U64G | ≤ 0.5 |
| U3A C11A A69C | ≤ 0.5 |
| U13G U28A C30A | ≤ 0.5 |
| U19C C29A A37G | ≤ 0.5 |
| U19C C29G U54A A65C | ≤ 0.5 |
| U3G C11U G68A | ≤ 0.5 |
| U7A G10C C22U C27G C66U | ≤ 0.5 |
| G23C C24U A37C G50C | ≤ 0.5 |
| C5U A14C A21C C33U G56A | ≤ 0.5 |
| U2A A70U | 1.06 |
| U3C C55G U64A | 0.563 |
| A20C C49A G52A C61U | ≤ 0.5 |
| G9A C11G U19C G67A | ≤ 0.5 |
| G56C G68A | 0.7 |
| A43C G48C | 0.933 |
| U8G U26A A43C | 0.55 |
| U2G C27G G67C | ≤ 0.5 |

| Variant | yeast fitness |
| --- | --- |
| C30A G48A U64A C66G | 0.611 |
| G23C U28A | 0.559 |
| G9C C27U G52C | ≤ 0.5 |
| C5G U7C A20U A43G | ≤ 0.5 |
| C11U U16A U64A | 0.514 |
| C4U U35A A43U C62U G67C G68A | ≤ 0.5 |
| G56A U59C A65C A70G | 0.568 |
| U7A C11U G17C C30G A37C G48C G51A | ≤ 0.5 |
| U2G C24A C31G A45U | ≤ 0.5 |
| U2A C5A A21C | ≤ 0.5 |
| A37G G56C A69C | ≤ 0.5 |
| G6C G18C A21G A40U C49U | ≤ 0.5 |
| U2G A20C G25A A69C | ≤ 0.5 |
| C5A U8C U13C G18A C31G C46U | ≤ 0.5 |
| U3A A14C | 0.567 |
| C4U U8C A69U | 0.875 |
| C30U C31U A57G | 0.75 |
| U7C C33A G58C G67A | 0.602 |
| A21G C27A A36U A40G G52C G67A | ≤ 0.5 |
| A20U G44A C60A | ≤ 0.5 |
| A21U U28A A40U A45U | 0.878 |
| A15C G17A A36G G38C U59C | ≤ 0.5 |
| A21U C24G U54G C55G C62U | ≤ 0.5 |
| A14C U53A A65C A70G | 0.587 |

| Variant | yeast fitness |
| --- | --- |
| U2G U32C A40G | ≤ 0.5 |
| U2C G50C C60G | ≤ 0.5 |
| U8G U35A A70U | ≤ 0.5 |
| U8A G18C C27U A65C | ≤ 0.5 |
| A14U U28A G41C A42U G52A A70C | ≤ 0.5 |
| C22A G25A A65U | 0.684 |
| C33G G39U A69C | ≤ 0.5 |
| C4A C11U C22A G23C A40G | ≤ 0.5 |
| G17A C22A C31A C33A C49A | 0.573 |
| C22A C30U C31G | 0.551 |
| G17A C33A A37U A57G | ≤ 0.5 |
| G51A U59C | 0.692 |
| U16C A21U | 0.756 |
| A15C C31G C33G C55U | ≤ 0.5 |
| G23C A37G C66A | ≤ 0.5 |
| A14U A65G C66G | 0.788 |
| G6A U13G C27U C30A G44C C46U | ≤ 0.5 |
| A15C G63C | 0.616 |
| U2C A70G | 0.945 |
| G9C C55A A69C | ≤ 0.5 |
| U3G G10C U26C | ≤ 0.5 |
| U2C C4A U8C G18C U35C G63A | ≤ 0.5 |
| C24A G56A | 0.711 |

Reference: the RNAGym collection of RNA variant scans (doi:10.1126/science.aae0568)
